Results on eight compounds are retold here after paper PMC4206694 (Journal of Medicinal Chemistry, 2014).

The test system of series [1] is newborn hippocampal neurons. To be noted: cited from earlier work.
For series [2] the following is noted: cited from earlier work.
Series [3] relates to dopaminergic neurons within the SNc. To be noted: cited from earlier work.
The conditions of series [4]: cited from earlier work. This is another data set of the same source.
For series [5] the following is noted: cited from earlier work. This is another data set of the same source.
In series [6] the test system is motor neurons in the spinal cord. As to conditions: cited from earlier work.
Series [7] is described as follows: Long-term treatment tolerability. It counts as in vivo.
Series [8] has as its system cerebral cortical neurons. As to conditions: cited from earlier work.
Series [9] relates to dopaminergic neurons within the SNc. The series can be described thus: MPTP model of Parkinson's disease. It counts as in vivo, mouse. As to conditions: BID, 21 days after MPTP; for rescue of TH+ neurons: 10 mg kg^–1 day^–1, IP. Put shortly: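 Adult male C57Bl/6 mice, individually housed 1 week, received free-base MPTP 30 mg/kg/day IP for 5 days. Compound or vehicle was started on day 6, 24 h after the last MPTP dose, and given twice daily for 21 days. After perfusion and fixation in 4% paraformaldehyde, every fourth section through striatum and SNc was stained for tyrosine hydroxylase. TH+ cells were counted blinded; mean ± SEM.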

Series [10] concerns newborn hippocampal neurons. The series can be described thus: In vivo hippocampal neuroprotection assay. Details: species or system mouse. To be noted: for number of surviving newborn hippocampal neurons (BrdU+ cells): ICV 10 μM, Figure 1. Summed up: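 Adult (12-week) wild-type […] mice, environmentally deprived, four per group. Compound was infused ICV into the left lateral ventricle by implanted osmotic minipump (0.5 μL/h, 7 days) or given IP twice daily. BrdU 50 mg/kg/day IP for 6 days; perfused 24 h after last BrdU. Anti-BrdU staining after formamide/SSC and HCl unmasking. BrdU+ SGZ/dentate cells counted contralaterally, every fifth section, normalized to dentate gyrus volume.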

Another series has as its target T1, CYP2B6 (Homo sapiens, UniProt P20813).
T1 sequence (P20813 1-491): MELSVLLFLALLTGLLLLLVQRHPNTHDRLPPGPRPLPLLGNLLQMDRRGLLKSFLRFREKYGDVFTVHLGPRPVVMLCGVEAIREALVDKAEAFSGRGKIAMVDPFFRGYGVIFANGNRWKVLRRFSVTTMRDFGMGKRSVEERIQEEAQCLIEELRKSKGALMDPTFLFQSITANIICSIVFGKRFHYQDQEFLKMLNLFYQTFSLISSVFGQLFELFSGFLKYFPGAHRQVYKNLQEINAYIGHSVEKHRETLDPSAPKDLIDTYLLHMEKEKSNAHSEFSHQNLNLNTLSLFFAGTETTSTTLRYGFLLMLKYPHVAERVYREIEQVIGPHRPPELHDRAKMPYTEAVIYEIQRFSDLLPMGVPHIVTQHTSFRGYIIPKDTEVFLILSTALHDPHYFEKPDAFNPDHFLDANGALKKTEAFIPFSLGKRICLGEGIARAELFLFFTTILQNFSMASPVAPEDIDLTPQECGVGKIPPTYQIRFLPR
The series can be described thus: Cytochrome P450 inhibition, CYP2B6. It counts as in vitro ADME.

The next series addresses CYP3D6 (Homo sapiens, UniProt P10635). The series can be described thus: Cytochrome P450 inhibition, CYP3D6. It is filed as in vitro ADME.
In another series the target is CYP2C9 (Homo sapiens, UniProt P11712). Put plainly: Cytochrome P450 inhibition, CYP2C9. It counts as in vitro ADME.
CYP2C9, sequence (P11712 whole entry): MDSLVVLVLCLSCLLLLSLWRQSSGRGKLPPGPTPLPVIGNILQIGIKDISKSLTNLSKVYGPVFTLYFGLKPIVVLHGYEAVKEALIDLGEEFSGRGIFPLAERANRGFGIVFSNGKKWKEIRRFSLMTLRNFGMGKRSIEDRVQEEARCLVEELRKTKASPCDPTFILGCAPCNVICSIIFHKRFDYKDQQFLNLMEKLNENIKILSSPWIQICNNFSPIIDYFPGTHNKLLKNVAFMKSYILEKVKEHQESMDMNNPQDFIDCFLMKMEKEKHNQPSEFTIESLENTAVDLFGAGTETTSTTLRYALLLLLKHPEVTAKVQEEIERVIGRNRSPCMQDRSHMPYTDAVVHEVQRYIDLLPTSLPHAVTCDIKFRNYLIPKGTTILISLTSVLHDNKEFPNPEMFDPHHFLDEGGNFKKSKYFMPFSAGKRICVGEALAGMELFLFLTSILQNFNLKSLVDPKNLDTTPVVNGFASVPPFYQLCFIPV
The next series addresses CYP3A4 (Homo sapiens, UniProt P08684). Put plainly: Cytochrome P450 inhibition, CYP3A4. It counts as in vitro ADME.
The target of another series is μ-opioid receptor (Homo sapiens, UniProt P35372). Put plainly: Psychoactive Drug Screening Program competition binding, μ-opioid receptor. As to conditions: read-out: IC50 μ-opioid receptor; ligand displacement, PDSP.
μ-opioid receptor, sequence (P35372 whole entry, species assumed): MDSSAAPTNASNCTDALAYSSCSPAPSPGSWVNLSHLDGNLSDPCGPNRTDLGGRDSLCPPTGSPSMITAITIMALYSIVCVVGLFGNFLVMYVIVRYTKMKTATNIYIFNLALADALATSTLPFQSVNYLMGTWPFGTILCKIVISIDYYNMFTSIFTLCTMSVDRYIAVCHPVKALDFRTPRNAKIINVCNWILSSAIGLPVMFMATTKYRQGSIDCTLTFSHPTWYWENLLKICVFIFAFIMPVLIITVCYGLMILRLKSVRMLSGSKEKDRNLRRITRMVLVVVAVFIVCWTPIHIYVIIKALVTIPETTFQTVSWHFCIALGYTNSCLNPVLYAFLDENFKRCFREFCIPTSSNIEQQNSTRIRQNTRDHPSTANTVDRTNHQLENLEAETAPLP
The next series concerns the target T2, CYP2C8 (Homo sapiens, UniProt P10632).
T2 sequence (P10632 1-490): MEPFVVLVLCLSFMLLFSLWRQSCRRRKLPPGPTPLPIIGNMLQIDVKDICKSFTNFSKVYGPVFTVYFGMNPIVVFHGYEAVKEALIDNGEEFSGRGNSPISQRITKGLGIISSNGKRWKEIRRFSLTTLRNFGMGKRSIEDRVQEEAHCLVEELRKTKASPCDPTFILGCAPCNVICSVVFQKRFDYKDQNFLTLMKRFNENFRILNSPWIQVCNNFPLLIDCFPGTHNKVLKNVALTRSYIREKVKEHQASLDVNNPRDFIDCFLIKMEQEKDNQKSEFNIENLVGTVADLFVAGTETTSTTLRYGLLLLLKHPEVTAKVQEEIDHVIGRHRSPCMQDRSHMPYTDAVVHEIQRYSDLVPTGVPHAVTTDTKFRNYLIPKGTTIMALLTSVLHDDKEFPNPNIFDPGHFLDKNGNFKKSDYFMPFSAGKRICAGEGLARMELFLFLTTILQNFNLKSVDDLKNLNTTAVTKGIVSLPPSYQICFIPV
The series can be described thus: Cytochrome P450 inhibition, CYP2C8. It is filed as in vitro ADME.

Series [11] is described as follows: Pharmacokinetic analysis, plasma and brain levels. As to conditions: single time point (6 h) after IP 1, 3, 10 or 30 mg/kg, Figure S3. It is filed as in vivo, mouse. Summed up:
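Compound in 5% DMSO/10% cremophor EL/85% D5W (pH 7.2) was dosed to adult mice (0.2 mL total). Mice were killed by CO2. Plasma came from ACD-treated blood spun at 9300g. Brains were rinsed in PBS and homogenized in 3 volumes of PBS. Plasma or lysate (100 μL) was precipitated with 200 μL acetonitrile/0.15% formic acid and spun at 13120g for 5 min. Supernatant was analysed by HPLC/MS/MS.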

The IC50 is the midpoint of a concentration-inhibition curve.

CYP3D6, sequence (P10635 whole entry): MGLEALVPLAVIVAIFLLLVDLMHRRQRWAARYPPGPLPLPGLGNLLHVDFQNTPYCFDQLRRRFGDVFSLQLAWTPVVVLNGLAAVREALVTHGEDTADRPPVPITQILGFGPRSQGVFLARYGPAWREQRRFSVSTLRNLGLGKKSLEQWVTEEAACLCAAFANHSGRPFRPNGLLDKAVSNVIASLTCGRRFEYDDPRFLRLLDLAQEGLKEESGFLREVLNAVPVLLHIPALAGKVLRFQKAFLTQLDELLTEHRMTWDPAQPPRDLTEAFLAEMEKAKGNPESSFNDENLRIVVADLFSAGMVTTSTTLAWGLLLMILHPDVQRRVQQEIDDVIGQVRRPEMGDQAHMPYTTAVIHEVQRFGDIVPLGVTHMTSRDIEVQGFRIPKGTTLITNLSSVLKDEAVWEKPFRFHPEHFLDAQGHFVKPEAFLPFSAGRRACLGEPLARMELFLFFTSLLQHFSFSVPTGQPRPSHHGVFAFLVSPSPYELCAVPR
CYP3A4, sequence (P08684 whole entry): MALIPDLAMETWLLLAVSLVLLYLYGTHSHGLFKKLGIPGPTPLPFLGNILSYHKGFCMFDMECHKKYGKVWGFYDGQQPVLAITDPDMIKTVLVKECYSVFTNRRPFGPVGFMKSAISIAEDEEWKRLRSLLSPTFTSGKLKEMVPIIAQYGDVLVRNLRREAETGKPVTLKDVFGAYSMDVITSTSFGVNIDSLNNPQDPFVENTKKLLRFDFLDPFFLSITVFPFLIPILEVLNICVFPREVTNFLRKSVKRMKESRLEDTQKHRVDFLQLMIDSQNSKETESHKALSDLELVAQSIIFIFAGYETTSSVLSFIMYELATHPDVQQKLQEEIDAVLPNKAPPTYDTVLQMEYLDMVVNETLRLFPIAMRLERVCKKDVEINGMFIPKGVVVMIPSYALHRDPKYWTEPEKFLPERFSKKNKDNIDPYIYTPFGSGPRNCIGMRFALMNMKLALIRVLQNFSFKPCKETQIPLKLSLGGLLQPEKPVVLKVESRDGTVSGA

On to `OC(CNc1ccccc1)Cn1c2ccc(Br)cc2c2cc(Br)ccc21` (stereo not drawn) [compound 1], for which, in series [1] (unbiased in vivo screen, 1 week), the “number of surviving newborn hippocampal cells” value is reported as “approximately doubled”. The “neuroprotective effect in retinal degeneration” value in series [2] is “neuroprotective effects”. For the same compound, the “protection of neurons in the substantia nigra, MPTP mouse model” value in [3] is on record as “protect neurons in the substantia nigra”. Besides, the “neuroprotective effect in age-related cognitive decline” value in [4] was “neuroprotective effects”. For the same compound, in [5], the antidepressant effect result is given as “antidepressant activity”. For the same compound, the “motor neuron cell death in spinal cord of G93A SOD1 transgenic mice” value in series [6] was “minimize motor neuron cell death in the spinal cord”.

Turning to `COc1cccc(NCC(F)Cn2c3ccc(Br)cc3c3cc(Br)ccc32)c1` (stereo not drawn) [compound 2], in [1] (previous studies), the “activity in the in vivo hippocampal neuroprotection assay” value is reported as “substantially improved the activity”. Besides, the “impact on weight, behavior, or appearance” value in [7] (up to 40 mg kg^–1 day^–1 for 21 days) is reported as “no negative impact on the weight, behavior, or appearance”. Moreover, the “protection of cerebral cortical neurons, moderate fluid percussion TBI” value in series [8] is reported as “protect rat cerebral cortical neurons”. For the same compound, the “protection of neurons in the substantia nigra, MPTP mouse model” value in series [3] is recorded as “protect neurons in the substantia nigra”. Besides, the “rescue of TH+ neurons” value in series [9] is “around 75%”. For the same compound, the “dose showing significant neuroprotective effect in MPTP model” value in [9] (IP) is on record as 5 mg kg^–1 day^–1. In addition, in [5], the antidepressant effect result is “exert antidepressant effects”. Moreover, in series [6], the “motor neuron cell death in spinal cord of G93A SOD1 transgenic mice” value is “minimize motor neuron cell death in the spinal cord”.

Regarding `Cl.NCC(F)Cn1c2ccc(Br)cc2c2cc(Br)ccc21` (stereo not drawn) [compound 12, 3-(3,6-Dibromo-9H-carbazol-9-yl)-2-fluoropropan-1-amine], the “number of surviving newborn hippocampal neurons (BrdU+ cells)” value (“number … (BrdU+ cells)” for short) in series [10] (7 days) is on record as “increase in the number of BrdU+ cells compared with vehicle”.

Regarding `COc1cccc(NCC(F)Cn2c3ccc(Br)cc3c3cc(Br)ccc32)n1` (stereo not drawn) [compound 15, N-(3-(3,6-Dibromo-9H-carbazol-9-yl)-2-fluoropropyl)-6-methoxypyridin-2-amine], the “impact on weight, behavior, or appearance” value in series [7] (up to 10 mg kg^–1 day^–1 for 21 days) is “no negative impact on the weight, behavior, or appearance”. For the same compound, the “number … (BrdU+ cells)” value in series [10] (7 days) is given as “approximately doubled”. Besides, in series [10] (IP, 7 days), the “dose at which active in hippocampal neuroprotection” value was 1 mg kg^–1 day^–1 and the “dose at which ceiling of efficacy is reached in hippocampal neuroprotection” value came out at 10 mg kg^–1 day^–1. Moreover, the “rescue of TH+ neurons” value in [9] is on record as “over 85%”. For the same compound, the “dose showing significant neuroprotective effect in MPTP model” value in series [9] (IP) turned out to be 1 mg kg^–1 day^–1.

Consider `NCC(O)Cn1c2ccc(Br)cc2c2cc(Br)ccc21` (stereo not drawn) [compound 16, 1-Amino-3-(3,6-dibromo-9H-carbazol-9-yl)propan-2-ol], for which the “number … (BrdU+ cells)” value in series [10] (7 days) is “increase in the number of BrdU+ cells compared with vehicle”.

`COc1cccc(NC[C@H](F)Cn2c3ccc(Br)cc3c3cc(Br)ccc32)n1` [(−)-15, (S)-N-(3-(3,6-Dibromo-9H-carbazol-9-yl)-2-fluoropropyl)-6-methoxypyridin-2-amine]: the CYP2B6 sensitivity entry at CYP2B6 is given as “insensitive”. The CYP3D6 sensitivity result at CYP3D6 is reported as “insensitive”. On CYP2C9, the CYP2C9 sensitivity result was “insensitive”. The CYP3A4 sensitivity result on CYP3A4 is on record as “insensitive”. The IC50 on μ-opioid receptor came out at 8.2 µM. The CYP2C8 sensitivity result on CYP2C8 was “insensitive”. Also, the “enantiomer-specific neuroprotective activity in mouse model of neurogenesis” value in series [10] (pure enantiomers dosed ICV 7 days, Figure 2) was “highly active”. Further, the “plasma and brain concentrations compared with racemic 15” value in series [11] was “indistinguishable”. For the same compound, in series [9] (IP, Figure 3), the “neuroprotective activity in MPTP model (enantiomers)” value is “strongly protective”.

Regarding `[N-]=[N+]=NCC(F)Cn1c2ccc(Br)cc2c2cc(Br)ccc21` (stereo not drawn) [compound 11, 9-(3-Azido-2-fluoropropyl)-3,6-dibromo-9H-carbazole], the “number … (BrdU+ cells)” value in [10] (7 days) is “inactive”.

Consider `COc1cccc(NCC(O)Cn2c3ccc(Br)cc3c3cc(Br)ccc32)n1` (stereo not drawn) [compound 17, 1-(3,6-Dibromo-9H-carbazol-9-yl)-3-((6-methoxypyridin-2-yl)amino)propan-2-ol], for which the “number … (BrdU+ cells)” value in series [10] (7 days) is “increase in the number of BrdU+ cells compared with vehicle”.
